High-throughput results: PubChem, several laboratories
RanGTP-Imp inh = disruptors of Ran-importin-beta complex formation – biochemical, FRET, CFP-Ran, YFP-importin-beta, homogeneous, primary screen; cell-free CFP-Ran/YFP-importin-beta FRET ratio; 300,000 tested, 1.1% active; AID 2216; inhibition, % (no concentration beside the values);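 active means more than half of the replicate wells show a fall in the fluorescence ratio signal beyond about 16%, limit read from the data, passing the limit was not always enough; inconclusive means exactly half of the replicate wells pass the set limit; inactive means fewer than half of replicates pass the limit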
Runt-SMMHC FRET = inhibitors of human RUNX1 Runt domain binding to CBFb-SMMHC; inhibition, % at 20 µM; Cerulean-Runt/Venus-CBFb-SMMHC FRET ratio 530/480, 1 h; 220,000 tested, 0.74% active; Q01196+Q13951; AID 1434;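 active means mean inhibition across duplicate retests at 20 µM reaching about 50%, limit read from the data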;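 further: inhibitors lower the FRET ratio by blocking Runt binding to CBFb-SMMHC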
Target sequence (Q01196 whole entry, looked up, the tested form may be a part): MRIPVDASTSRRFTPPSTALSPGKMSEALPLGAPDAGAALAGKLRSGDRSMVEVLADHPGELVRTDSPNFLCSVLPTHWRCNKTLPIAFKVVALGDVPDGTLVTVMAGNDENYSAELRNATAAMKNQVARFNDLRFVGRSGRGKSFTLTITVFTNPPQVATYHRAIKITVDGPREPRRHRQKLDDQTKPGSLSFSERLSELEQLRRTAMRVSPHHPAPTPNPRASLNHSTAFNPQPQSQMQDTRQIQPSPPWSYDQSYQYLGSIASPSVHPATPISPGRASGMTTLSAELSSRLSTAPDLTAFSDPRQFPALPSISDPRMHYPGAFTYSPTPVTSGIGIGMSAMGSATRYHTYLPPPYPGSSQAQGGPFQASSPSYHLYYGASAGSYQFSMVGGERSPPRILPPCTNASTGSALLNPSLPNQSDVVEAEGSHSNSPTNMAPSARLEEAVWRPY
Target sequence (Q13951 whole entry, looked up, the tested form may be a part): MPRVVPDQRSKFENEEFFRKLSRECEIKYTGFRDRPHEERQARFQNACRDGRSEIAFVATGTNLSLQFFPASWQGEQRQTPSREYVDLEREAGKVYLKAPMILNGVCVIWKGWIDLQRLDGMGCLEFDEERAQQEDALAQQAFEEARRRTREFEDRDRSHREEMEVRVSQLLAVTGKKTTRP
Runt-CBFb FRET = blocks binding of human RUNX1 Runt domain to CBFb. AID 1496. Cerulean-Runt/Venus-CBFb FRET ratio 530/480, 1 h. 220,000 tested, 0.46% active. inhibition, % at 20 µM;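 active means inhibition over about 50% at 20 µM in the single-dose screen, limit read from the data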
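test system = Cerulean-tagged RUNX1 Runt domain (FRET donor) fusion protein | reagent = Venus-CBFb binding partner, 100 nM | incubation = protein complex preformed 1 h, compound exposure 1 h, room temperature, dark | detection = FRET fluorescence | read-out basis = loss of energy transfer signal | controls = 5 µM unlabeled CBFb as full-inhibition high control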
Platelet DG rel = platelet dense granule release activity | human platelet-rich plasma, SFLLRN dense granule ATP release, luminescence | inhibition, %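 (compounds screened at 7.5 µM in platelet-rich plasma)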 | 300,000 tested, 0.22% active;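 active means mean replicate score, as percent of positive control, at or above 50; inconclusive means mean below 50 but at least one replicate at or above 50; inactive means mean and every replicate below 50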
Rce1 inh = yeast Ras-converting enzyme inhibition; 290,000 tested, 0.27% active; calls only; AID 2563; yeast membranes, quenched prenylated peptide cleavage fluorescence; Q03530;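 active means fall in fluorescence gain of 50% or more versus controls, with final raw signal at or below 3038400; inconclusive means same 50% fall but final raw signal above 3038400; inactive means fall in fluorescence gain under 50%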
Large screens that a line does not name were inactive. An excerpt weighted towards active compounds, which were near 1.8% of everything screened.

CN1CCc2c(sc(/N=C/c3cccs3)c2C(N)=O)C1	RanGTP-Imp inh inconclusive, Runt-SMMHC FRET 65.0, Runt-CBFb FRET 80.6
CC(C)CCn1c(O)c(N=NC(=O)Cn2ccc(C(F)(F)F)n2)c2ccccc21	none
O=C(NC(Cc1ccccc1)C(=O)Oc1ccc2c(C(F)(F)F)cc(=O)oc2c1)OCc1ccccc1 (stereo not given)	RanGTP-Imp inh 37, Runt-SMMHC FRET 81
CCOC(=O)c1cc2c(=O)n3ccccc3nc2n(C(C)C)c1=NC(=O)c1c(-c2c(F)cccc2Cl)noc1C	RanGTP-Imp inh 90, Runt-SMMHC FRET 63, Runt-CBFb FRET 101
Oc1ccc(-c2nc3ccccn3c2NCc2ccc3c(c2)OCO3)cc1	Rce1 inh active (no result: RanGTP-Imp inh, Platelet DG rel)
COCC(=O)/C=C1\Sc2ccccc2N1C	none
COc1ccccc1NC(=O)CCc1c(C)[nH]c(=O)c(C#N)c1C	none
Cc1ccc(NC(=O)CCc2ccc(S(=O)(=O)NC3CCCCC3)cc2)cc1	Rce1 inh active
Cc1ccccc1-n1c2nc(=O)n(C)c(=O)c-2cc2ccccc21	RanGTP-Imp inh 136.5, Runt-SMMHC FRET 81.0
CC1=Nc2ccc(C)c3nc(C)cc(c23)N1c1ccc(C)cc1	RanGTP-Imp inh 65 (no result: Runt-SMMHC FRET, Runt-CBFb FRET)
COC(=O)C1=C(C)NC2=C(C(=O)C(C(=O)OC)C(c3ccc(OC)cc3)C2)C1c1ccccn1 (stereo not given)	Runt-SMMHC FRET 69.7
CCOC(=O)Cc1csc(NS(=O)(=O)c2ccc(Br)cc2)n1	RanGTP-Imp inh 37
CN(C)Cc1c(O)c(Cl)cc2c3c(c(=O)oc12)CCCC3	RanGTP-Imp inh 42.9, Runt-SMMHC FRET 58.7, Runt-CBFb FRET 87.5, Rce1 inh inconclusive
CC(NC(=O)OCc1ccccc1)C(=O)Oc1cc2oc(=O)cc(-c3ccccc3)c2cc1Cl (stereo not given)	Runt-SMMHC FRET 60
CCOc1ccccc1NC(=S)NCCc1ccc(F)cc1	none
COc1ccccc1NC(=O)CNC(=O)c1ccccc1C	RanGTP-Imp inh 24
COc1ccccc1NC(=O)CNC(=O)c1ccccc1	none
CCCCn1c(N)c(N(CC(C)C)C(=O)c2ccc(S(=O)(=O)N3CCCCC3)cc2)c(=O)[nH]c1=O	none (no result: Runt-SMMHC FRET, Runt-CBFb FRET)
Cn1c(CN2CCN(C(=O)c3ccc(F)cc3)CC2)nc2cc([N+](=O)[O-])ccc21	none
CCCCn1c(=NC(=O)c2ccco2)c(C(=O)OCC)cc2c(=O)n3cccc(C)c3nc21	RanGTP-Imp inh 123, Runt-SMMHC FRET 82
CC(C)(C)C(=O)Oc1ccc2cc(-c3ccc4ccccc4n3)c(=O)oc2c1	RanGTP-Imp inh 28.1, Runt-SMMHC FRET 59.5
c1ccc2c(NCCCN3CCOCC3)c3ccccc3nc2c1	Runt-SMMHC FRET 92, Runt-CBFb FRET 99 (no result: RanGTP-Imp inh, Platelet DG rel, Rce1 inh)
CC(C)C[C@@H](CO)N1CCN(CC(C)C)CCC1=O	none (no result: Runt-SMMHC FRET, Runt-CBFb FRET)
O=C(NC1CCCC1)C1CCN(S(=O)(=O)c2ccccc2)CC1	none (no result: Runt-SMMHC FRET, Runt-CBFb FRET)
CCOC(=O)c1cn(Cc2ccccc2)c(C(=O)OC(C)(C)C)c1O	none (no result: Runt-SMMHC FRET, Runt-CBFb FRET)
Fc1ccc(-c2nc3ccccn3c2NCc2ccc3c(c2)OCO3)cc1	none
Cc1nc2sccn2c(=O)c1S(=O)(=O)N1CCN(c2cccc(Cl)c2)CC1	Platelet DG rel 54 (no result: Runt-SMMHC FRET, Runt-CBFb FRET)
N#CC1=C(N)Oc2cc(O)c(Cl)cc2C1c1ccccc1F (stereo not given)	RanGTP-Imp inh 131.2 (no result: Runt-SMMHC FRET, Runt-CBFb FRET)
COc1ccc(Cn2c(N)c(C#N)c3nc4ccccc4nc32)cc1OC	none (no result: Rce1 inh)
CC(=O)N1CCN(C(=O)COc2ccc3oc4c(c3c2)CCCC4)CC1	none (no result: Runt-SMMHC FRET, Runt-CBFb FRET)
Cc1c(C#N)c2ccccc2n1C	none
O=C(CSc1ncnc2ccccc12)N1CCCC1	none
CC(=O)N1CCOc2ccc(S(=O)(=O)N3CCN(c4cc(C)ccc4C)CC3)cc21	none (no result: Runt-SMMHC FRET, Runt-CBFb FRET)
CC(C)Nc1nc(NC(C)(C)C)nc(Oc2ccc(=O)n(-c3ccccc3)n2)n1	Platelet DG rel 59.7
N=c1c(S(=O)(=O)c2ccc(Cl)cc2)cc2c(=O)n3ccccc3nc2n1C1CCCCC1	RanGTP-Imp inh inconclusive (no result: Runt-SMMHC FRET, Runt-CBFb FRET)
CCOC(=O)NCc1ccc2c(c1)cc(C)n2C	RanGTP-Imp inh 85
O=C(CSc1ccc([N+](=O)[O-])cn1)Nc1ccc2c(c1)OCO2	none (no result: Runt-SMMHC FRET, Runt-CBFb FRET)
COCCSc1nnc(NC(=O)C(C)(C)C)s1	none
CCCCOc1ccc(-c2cc(C(F)(F)F)c(C#N)c(SCC(=O)O)n2)cc1	Rce1 inh active
CCOc1ccc(C(CC(=O)O)NC(=O)C(Sc2ccccc2)c2ccccc2)cc1 (stereo not given)	none
O=C(NNC(=O)C1CCCN(c2ncccn2)C1)c1ccncc1 (stereo not given)	none (no result: Rce1 inh)
c1ccc(CNc2c3ccccc3nc3ccccc23)cc1	RanGTP-Imp inh 91 (no result: Runt-SMMHC FRET, Runt-CBFb FRET)
O=C(CN1CCC(NC(=O)c2ccc(Br)cc2)CC1)NCc1cccs1	Rce1 inh active
CN(C)CCCNc1nc(-c2ccccc2)nc2ccccc12	none
CCOC(=O)c1c(/N=C/c2ccc(O)cc2O)sc2c1CCC2	Runt-SMMHC FRET 55.8
COC(=O)C1=NNC2(C)C(=O)N(c3ccc(C)cc3)C(=O)C12 (stereo not given)	none
COCCCn1c(C(=O)N2CC(C)OC(C)C2)cc2c(=O)n3ccccc3nc21 (stereo not given)	none (no result: Runt-SMMHC FRET, Runt-CBFb FRET)
Cc1ccc2nc3c(cc(C(=O)NCC4CCCO4)c(=N)n3CC3CCCO3)c(=O)n2c1 (stereo not given)	RanGTP-Imp inh 175 (no result: Runt-SMMHC FRET, Runt-CBFb FRET)
C/C(=N\NC(=O)CC#N)c1cc2ccc(O)cc2oc1=O	Runt-SMMHC FRET 92
CCN(C(=O)COC(=O)c1cc(-c2cccs2)nc2ccccc12)C1CCS(=O)(=O)C1 (stereo not given)	Platelet DG rel inconclusive, Rce1 inh active
CC(=O)N/C(=C\c1ccc(C)cc1)C(=O)O	none
CC1(C)c2ssc(=S)c2-c2ccccc2N1C(=O)c1ccco1	Runt-CBFb FRET 122
Cc1cccc(NC(=O)c2cc3c(=O)n4ccccc4nc3n(CC(C)C)c2=N)c1	none
O=C(O)c1ccccc1-c1ccc(/C=C/c2cc(C(F)(F)F)[nH]c(=O)n2)o1	Runt-SMMHC FRET 87, Runt-CBFb FRET 68 (no result: Rce1 inh)
COCCCN1C(=O)c2ccc(C(=O)OCC(=O)N(CCC#N)c3cc(C)cc(C)c3)cc2C1=O	none (no result: Runt-SMMHC FRET, Runt-CBFb FRET)
COc1cc(C2CC(c3cccnc3)=NN2c2ccc(F)cc2)cc(OC)c1OC (stereo not given)	Runt-SMMHC FRET 87 (no result: RanGTP-Imp inh)
Cc1cc(C)n2cc(CSc3nncn3C)nc2n1	Rce1 inh active
COCCn1c(=N)c(S(=O)(=O)c2ccc(F)cc2)cc2c(=O)n3cccc(C)c3nc21	none (no result: Runt-SMMHC FRET, Runt-CBFb FRET)
COC(=O)c1ccc(Cn2cc(Cl)cn2)cc1	none
O=[N+]([O-])c1cccc(-c2cn3nc(-c4ccccc4)c(-c4ccccc4)nc3n2)c1	RanGTP-Imp inh 70.2
NNc1nnc2c3cc(F)ccc3n(CCc3ccccc3)c2n1	none (no result: Runt-SMMHC FRET, Runt-CBFb FRET)
O=S1(=O)CCN(Cc2ccc(Cl)c(C(F)(F)F)c2)CC1	RanGTP-Imp inh inconclusive
O=P(Cc1cc(Br)cc(Br)c1OCCO)(c1ccccc1)c1ccccc1	none
COc1ccc(C(=O)Nc2cccc(C)c2)cc1	Platelet DG rel 56
COc1ccc(C2C3=C(CC(c4ccco4)CC3=O)Nc3ccccc3N2C(C)=O)cc1 (stereo not given)	none
Cc1ccccc1Oc1nc2c(C)cccn2c(=O)c1/C=C(\C#N)C(=O)NC1CCS(=O)(=O)C1 (stereo not given)	Runt-SMMHC FRET 75.6, Runt-CBFb FRET 112.7
